Measured values of several laboratories.
Compare with care: the assays were run in different laboratories.
Target: Tyrosine-protein kinase Lyn (LYN, Homo sapiens, UniProt P07948)

Structure (SMILES)	test	setting	remaining binding
CN(CCCC(F)(F)F)c1nccc(-c2cnn3ncccc23)n1	binding	1 µM	86%
CCC(=O)N[C@@H]1CC[C@H](C(=O)N(C)c2ccc(-c3nc4ccccc4o3)cc2)C1	cell-free assay, competition with immobilised ligand	1 µM	92%
CN(C)c1nccc(-c2cnn3ncccc23)n1	binding	1 µM	83%
C[C@@H](c1ccc(-n2cnc3c(N)ncnc32)cc1)N1CCc2nn(C)c(Cc3ccccc3)c2C1=O	binding, competition with immobilised ligand	0.1 µM	100%
Cc1ccc(-n2nc(C(C)(C)C)cc2NC(=O)Nc2ccc(-n3c(N)c(C(N)=O)c4nc5ccc(NCCCN)cc5nc43)cc2)cc1	cell-free assay, competition with immobilised ligand	1 µM	0.5%
N[C@@H]1CCN(c2nccc(-c3cnn4ncccc34)n2)C1	binding	1 µM	100%
c1cncc(-c2cccc(Nc3nccc(NC4CCCCC4)n3)c2)c1	binding, competition with immobilised ligand	10 µM	48%
Cc1cnc(Nc2ccc(C(=O)N3CCC(N4CCCC4)CC3)cc2)nc1-c1cc2ccccc2s1	binding, competition with immobilised ligand	1 µM	78%
F[C@@H]1CCN(c2nccc(-c3cnn4ncccc34)n2)C1	binding	1 µM	87%
O=C(Nc1cnc(Oc2ccc(F)cc2)nc1)N1CCc2ncccc2[C@@H]1c1ccc(F)cc1	cell-free assay, competition with immobilised ligand	1 µM	82%
COc1ncc2cc3ccccc3nc2c1C#N	cell-free assay, competition with immobilised ligand	5 µM	94%
O=C(Nc1c[nH]nc1C(=O)NC1CCNCC1)c1cc(F)cc(F)c1	binding, competition with immobilised ligand	1 µM	100%
O=C(c1ccc(Nc2nccc(-c3cc4ccccc4s3)n2)cc1)N1CCC(N2CCCC2)CC1	binding, competition with immobilised ligand	1 µM	97%
FC(F)(F)Oc1cccc(-c2cnc3ccc(-c4ccncc4)nn23)c1	cell-free assay, competition with immobilised ligand	5 µM	93%
COCCOc1nc(-c2ccc(Cl)nc2)nc2c1CN(C(=O)c1ncn3ccccc13)CC2	cell-free assay, competition with immobilised ligand	0.1 µM	73%
O=C(c1ccc(Nc2ncc(Cl)c(-c3ccc(Cl)s3)n2)cc1)N1CCC(N2CCCC2)CC1	binding, competition with immobilised ligand	1 µM	87%
O=c1nc(-c2ccccn2)sc2ccccc12	cell-free assay, competition with immobilised ligand	1 µM	100%
C[C@@H]1CCN(c2nccc(-c3cnn4ncccc34)n2)C1	binding	1 µM	93%
Nc1cnc(N2CCc3cc(S(=O)(=O)Nc4c(F)cc(Cl)cc4F)cc(N4CCCC4=O)c32)nc1	cell-free assay, competition with immobilised ligand	1 µM	88%
CN(C)c1ncc(F)c(-c2cnn3ncccc23)n1	binding	1 µM	100%
COc1cc(-c2cn(C3CCc4c(F)cccc4N(CC(F)(F)F)C3=O)nn2)ccc1-n1cnc(C)c1 (stereo not drawn)	cell-free assay, competition with immobilised ligand	1 µM	100%
COc1cnc(Nc2cccc(S(N)(=O)=O)c2)nc1N1CCN(c2ccccc2)CC1	binding, competition with immobilised ligand	1 µM	92%
CCCCN(CCCC)C(=O)CN1C[C@@H](c2cc(OC)c3c(c2)OCO3)[C@H](C(=O)O)[C@H]1CC(C)(C)CCC	cell-free assay, competition with immobilised ligand	1 µM	75.1%
Cc1cnn2ncc(-c3ccnc(N(C)C)n3)c2c1	binding	1 µM	92%
